We go through two molecules from ChEMBL document CHEMBL4342478, “Discovery of Potent N-Ethylurea Pyrazole Derivatives as Dual Inhibitors of Trypanosoma brucei and Trypanosoma cruzi” (ACS Med Chem Lett, 2020).

Calls of active or inactive are those of the source. The calls are words filed in the database; no cut-off is given here.

Data set [1] deals with Trypanosoma cruzi. Briefly: Antitrypanosomal activity against Trypanosoma cruzi Brazil trypomastigotes expressing firefly luciferase infected in BALB/c mouse assessed as reduction in parasitemia at 50 mg/kg, po via gavage twice daily at 30 mins after administration with 50 mg/kg, ip CYP inhibitor, 1-aminobenzotriazole twice daily and measured after 6 days by bioluminescence assay. Type of data set: functional, organism-based. In a few lines:
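BALB/c mice were infected with trypomastigotes of a transgenic T. cruzi Brazil strain expressing firefly luciferase. Treatment was by oral gavage twice daily: vehicle (PBS with 2% methylcellulose and 0.5% Tween 80), or 50 mg/kg test article given 30 min after ip 1-aminobenzotriazole 50 mg/kg. Benznidazole 30 mg/kg was given by oral gavage once daily. Parasite load was measured by bioluminescence imaging at treatment day 0 (3 days post infection) and day 6.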

Data set [2] relates to Trypanosoma brucei brucei. Nature of the data set: Antitrypanosomal activity against Trypanosoma brucei brucei BS427 after 48 hrs by resazurin dye based fluorescence assay. It counts as functional, organism-based. To be noted: Trypanosoma brucei, BS427, 48 h; read-out: IC50. In a few lines: (§1)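 IC50 values are the mean of two independent experiments. The T. b. brucei assay uses free parasites. The T. cruzi assay uses intracellular parasites in H9c2 host cells.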

Data set [3] is described as follows: Metabolic stability in mouse liver microsomes. It counts as ADME, Microsome.
The test system of data set [4] is Trypanosoma cruzi. Briefly: Antitrypanosomal activity against Trypanosoma cruzi infected in rat H9C2 cells by DRAQ5 DNA dye based imaging analysis. It counts as functional, organism-based. In a few lines:
as §1

The test system of data set [5] is Trypanosoma cruzi. Briefly: Trypanosomacidal activity against Trypanosoma cruzi strain Y trypomastigotes assessed as reduction in number of infected cells at 0.078 uM measured for 24 to 96 hrs by Hoechst 33342 staining based fluorescence imaging assay relative to benznidazole. It counts as functional. In a few lines:
(§2)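 Time-to-kill assay against intracellular T. cruzi, with test article at 0.312 or 0.078 μM. Controls were benznidazole 20 μM, posaconazole 0.04 μM and DMSO. The number of infected host cells was tracked over time after drug addition.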

Data set [6] is described as follows: Selectivity index, ratio of cytotoxicity against rat H9C2 cells to IC50 for antitrypanosomal activity against Trypanosoma cruzi infected in rat H9C2 cells. It counts as toxicity, cell-based. The settings on record: read-out: Selectivity Index.
Data set [7] relates to Trypanosoma cruzi. Briefly: Antitrypanosomal activity against Trypanosoma cruzi Tulahuen C2C4 trypomastigotes infected in rat L6 cells after 96 hrs by photometric analysis. Type of data set: functional, organism-based.
Data set [8] in a line: Half life in human liver microsomes. Type of data set: ADME, Microsome. For orientation: Microsomes from liver hold many membrane-bound enzymes, among them those of drug oxidation.
The nature of data set [9]: Toxicity in BALB/c mouse infected with Trypanosoma cruzi Brazil trypomastigotes expressing firefly luciferase assessed as body weight loss at 50 mg/kg, po via gavage twice daily at 30 mins after administration with 50 mg/kg, ip CYP inhibitor, 1-aminobenzotriazole twice daily. It counts as organism-based. The settings on record: in vivo, 0.5 h. In a few lines: (§3)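 Acutely infected BALB/c mice carried luciferase-expressing T. cruzi Brazil strain. Mice received oral gavage twice daily of 50 mg/kg test article in PBS with 2% methylcellulose and 0.5% Tween 80. Each dose followed ip 1-aminobenzotriazole 50 mg/kg by 30 min.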

The subject of data set [10] is Trypanosoma brucei rhodesiense. Briefly: Antitrypanosomal activity against blood stream form of Trypanosoma brucei rhodesiense STIB900 after 72 hrs by Alamar blue based fluorometric assay. It counts as functional, organism-based. (The colour change of resazurin is a common sign of viable cells or microbes.)
The test system of data set [11] is Trypanosoma cruzi. Nature of the data set: Trypanosomacidal activity against Trypanosoma cruzi strain Y trypomastigotes assessed as reduction in number of infected cells at 0.078 uM measured within first 24 hrs by Hoechst 33342 staining based fluorescence imaging assay. Type of data set: functional, organism-based. In a few lines:
as §2

Data set [12] is described as follows: Kinetic solubility of compound at pH 2 to 6.5 by nephelometry. Type of data set: physicochemical. To be noted: buffer, read-out: Kinetic_solubility.
The next data set concerns Plasmodium falciparum. Nature of the data set: Antiplasmodial activity against erythrocytic stage of Plasmodium falciparum after 48 hrs by [3H]-hypoxanthine incorporation assay. It counts as functional, organism-based.
The subject of a further data set is Leishmania donovani. Briefly: AntiLeishmanial activity against amastigote form of Leishmania donovani MHOM/ET/67/L82 after 72 hrs by Alamar blue dye based fluorometric analysis. Type of data set: functional, organism-based.
A short description of data set [13]: Selectivity index, ratio of IC50 for human HEK293 cells incubated for 69 hrs by resazurin dye based fluorescence analysis to IC50 for antitrypanosomal activity against Trypanosoma brucei brucei BS427. The settings on record: read-out: Ratio IC50. Type of data set: toxicity.
Data set [14] in a line: Metabolic stability in human liver microsomes. Type of data set: ADME, Microsome.
A short description of data set [15]: Toxicity in BALB/c mouse infected with Trypanosoma cruzi Brazil trypomastigotes expressing firefly luciferase assessed as lethargy at 50 mg/kg, po via gavage twice daily at 30 mins after administration with 50 mg/kg, ip CYP inhibitor, 1-aminobenzotriazole twice daily. It counts as organism-based. The settings on record: in vivo, 0.5 h. In a few lines:
as §3

Data set [16] relates to Trypanosoma cruzi. Briefly: Trypanosomacidal activity against Trypanosoma cruzi strain Y trypomastigotes assessed as reduction in number of infected cells at 0.312 uM measured within first 24 hrs by Hoechst 33342 staining based fluorescence imaging assay. Type of data set: functional, organism-based. In a few lines: as §2
The test system of data set [17] is Trypanosoma cruzi. Nature of the data set: Trypanosomacidal activity against Trypanosoma cruzi strain Y trypomastigotes assessed as reduction in number of infected cells at 0.312 uM measured for 24 to 96 hrs by Hoechst 33342 staining based fluorescence imaging assay relative to benznidazole. Type of data set: functional. In a few lines:
as §2

By IC50 is commonly meant the concentration needed to halve the response being measured. As usually defined, the half-life is the time in which the quantity being followed falls by half. A low value points to rapid decline. Turning to `O=C(NCCn1ccc(-c2ccc(F)c(F)c2)n1)N1CC[C@H](F)C1`, the outcome (in the data set with Trypanosoma cruzi [1]; in the data set with Trypanosoma cruzi [7]; in [10]; with Trypanosoma cruzi [11]; in the data set on Plasmodium falciparum; in the data set on Leishmania donovani) was Active. Moreover, the concentration for half-maximal inhibition (IC50) in data set [2] was 9 nM; in the data set with Trypanosoma cruzi [4] it was 16 nM. Also, the Stability entry in data set [3] and in data set [14] was “Stable” each time. In the data set on Trypanosoma cruzi [5], the “fold change (FC)” value is 36. The selectivity ratio in [6] fell in the range of 588 to 3160. For the same molecule, the half-life in data set [8] worked out at 23 min. Besides, the Activity result in data set [9] and in [15] was “Toxic” in each case. The solubility kinetic in [12] was greater than 20 µg/mL. For the same molecule, in [13], the selectivity ratio at 69 h was 8650.

Take `O=C(NCCn1ccc(-c2ccccc2)n1)N1CCCCC1`: the figures for the IC50 (in data set [2]; in the data set on Trypanosoma cruzi [4]) were 60 nM and 250 nM, respectively. Further, the selectivity ratio in data set [6] is 32. Moreover, the result (with Trypanosoma cruzi [7]; in data set [10]; in the data set with Trypanosoma cruzi [16]; with Plasmodium falciparum; in the data set with Leishmania donovani) was Active. Moreover, the “fold change (FC)” value with Trypanosoma cruzi [17] was 36. In addition, the solubility kinetic in [12] is greater than 20 µg/mL. Also, the selectivity ratio at 69 h in data set [13] was determined as 1350.
